Screening results: PubChem BioAssay, several laboratories
The list is not random: actives were taken first. Their share in the collection is about 0.94%.
Arrestin-AP2 inh: inhibitors of human beta-arrestin and AP2 interaction | FITC-arrestin peptide / GST-AP2 beads, flow cytometry; AP2 beta2 appendage carries R879A mutation | inhibition, % at 10 µM | hit rate 0.31% among 340,000 | AID 504490;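 active = inhibition above a set limit, near 3 SD of compounds lacking own fluorescence, cut at about 54% in these data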;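 note: plate controls were DMSO wells for no effect and 5 µM unlabelled arrestin peptide for full effect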
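System: GST-AP2 R879A glutathione beads. Medium: PBS with 0.05% Tween 20 and 0.1% BSA. Also added: FITC-arrestin peptide, 50 nM. Incubation: 12 min plus 1 h, RT. Measured by: high-throughput flow cytometry of beads, ex 488, em 535 nm. Evaluation: percent drop in bead-associated FITC signal.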
NPR1 activator: GC-A (human) enzyme activation. activation, % at 10 µM. AID 1671463. hit rate 0.14% among 370,000. P16066. HEK293 GC-A cells, cGMP TR-FRET, EC30 ANP; 0% at EC30 ANP, 100% saturating ANP; in the data active = activation above about 40%
NPR2 activator: GC-B (human) receptor activation; P20594; HEK293-GC-B cells, CNP EC30, cGMP TR-FRET; 0% at EC30 CNP, 100% saturating CNP; activation, % at 10 µM; hit rate 0.11% among 370,000;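 active = activation at 10 µM reaching about 35% in either raw or pattern-adjusted values, limit read from the data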
Target sequence (P20594 whole entry, looked up): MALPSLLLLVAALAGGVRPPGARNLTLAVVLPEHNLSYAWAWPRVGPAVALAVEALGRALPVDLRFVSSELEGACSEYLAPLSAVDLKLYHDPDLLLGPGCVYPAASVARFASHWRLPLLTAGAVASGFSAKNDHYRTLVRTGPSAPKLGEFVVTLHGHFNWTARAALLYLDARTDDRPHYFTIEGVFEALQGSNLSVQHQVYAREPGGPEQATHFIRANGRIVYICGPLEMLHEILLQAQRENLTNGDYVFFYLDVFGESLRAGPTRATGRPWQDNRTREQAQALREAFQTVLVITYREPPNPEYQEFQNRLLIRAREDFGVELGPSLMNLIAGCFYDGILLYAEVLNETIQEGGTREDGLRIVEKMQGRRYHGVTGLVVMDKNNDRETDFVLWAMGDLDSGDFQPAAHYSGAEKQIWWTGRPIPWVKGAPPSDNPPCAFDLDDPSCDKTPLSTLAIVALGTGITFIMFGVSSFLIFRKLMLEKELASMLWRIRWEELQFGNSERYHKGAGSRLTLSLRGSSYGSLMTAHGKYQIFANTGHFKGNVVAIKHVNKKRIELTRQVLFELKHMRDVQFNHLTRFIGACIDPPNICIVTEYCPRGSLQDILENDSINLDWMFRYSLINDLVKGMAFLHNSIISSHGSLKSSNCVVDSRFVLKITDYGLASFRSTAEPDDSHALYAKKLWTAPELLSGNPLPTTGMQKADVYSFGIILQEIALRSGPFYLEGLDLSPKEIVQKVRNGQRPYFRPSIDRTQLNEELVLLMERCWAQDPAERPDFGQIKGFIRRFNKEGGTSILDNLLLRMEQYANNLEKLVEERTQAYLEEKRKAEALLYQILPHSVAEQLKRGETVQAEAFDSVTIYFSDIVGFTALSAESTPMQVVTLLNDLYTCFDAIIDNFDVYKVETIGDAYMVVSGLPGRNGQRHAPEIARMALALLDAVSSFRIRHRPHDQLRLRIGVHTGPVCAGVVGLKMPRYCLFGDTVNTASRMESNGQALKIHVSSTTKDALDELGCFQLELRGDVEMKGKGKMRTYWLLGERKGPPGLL
GalR3 antag: human GalR3 antagonism; O60755; HEK293 GalR3-CNG cAMP membrane potential fluorescence; galR3 body fused to GalR1 C-terminus; inhibition, % at 3 µM; hit rate 0.44% among 360,000; AID 651719;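 active = inhibition above the screen-wide average plus 3 SD, cut at about 13% in these data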;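 note: forskolin and galanin both at EC90 stimulate the cells; cAMP rise reported by CNG channel membrane potential dye signal; 0% = forskolin plus galanin with DMSO and 100% = forskolin alone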
Arr-AP2 CP1: inhibitors of human beta-arrestin and AP2 interaction; shares compounds with Arrestin-AP2 inh; GST-AP2 beads, FITC arrestin peptide binding, flow cytometry; GST-fused beta2-adaptin appendage, R879A mutant; inhibition, % at 10 µM; hit rate 2% among 1,300;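 active = inhibition above a set limit, roughly 3 SD of non-fluorescent compound noise, cut at about 38% in these data; inactive = inhibition at or below that limit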;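 note: loss of bead fluorescence from 50 nM FITC arrestin peptide bound to appendage; 0% = negative control wells and 100% = excess unlabelled arrestin peptide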
GST-FITC bead: GST-GSH bead binding interference, counter-screen; AID 588338; inhibition, % at 10 µM; GST-fluorescein binding to GSH beads, fluorescence; hit rate 2% among 1,300; shares compounds with Arrestin-AP2 inh;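 active = inhibition above 50%, about 3 SD of the inhibition seen with non-fluorescent compounds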;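 note: fluorescein maleimide labelled GST captured on 4 micron glutathione beads; higher means more loss of bead fluorescence from quenching or blocked binding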
Starred values were filed as active, the others as inactive; nt = no result shown.

SMILES	Arrestin-AP2 inh	NPR1 activator	NPR2 activator	GalR3 antag	Arr-AP2 CP1	GST-FITC bead
C#Cc1cccc(NC(=O)Cc2cccs2)c1	56*	-6	1	-3	3	-8
O=C(O)c1cc2nc(-c3ccccc3)cc(C(F)(F)F)n2n1	7	0	1	-5	nt	nt
NC(=O)CSc1nc2sc3c(c2c2ncnn12)CCCC3	2	7	-7	-1	nt	nt
CCn1c(=O)n(CC)c2cc(N3CCCC3)c(NC(=O)c3cc(Br)ccc3OC)cc21	nt	-7	-5	5	4	1
Nc1[nH]c(C(=O)c2ccccc2)c(-c2ccc3ccccc3c2)c1C(=O)NCc1cccc2ccccc12	nt	-3	6	4	nt	nt
COc1ccc(OC)c(CN2CCN(C(=O)CCC(=O)c3cccs3)CC2)c1	55*	1	-4	-3	0	0
CC(Sc1ccc(Cl)cc1)C(=O)N(C)CC(=O)Nc1ccc(N2CCOCC2)cc1 (centres undefined)	56*	-2	1	-4	5	-7
CN(C)c1ccc([N+](=O)[O-])cc1C(=O)O	6	4	1	5	nt	nt
COCCNC(=S)N(C)[C@H]1C[C@H]2c3[nH]c4cccc(-c5ccccc5)c4c3CCN2C(=O)[C@H]1[C@H](C)O	nt	-1	4	-4	nt	nt
COc1ccc(C(=O)NCc2ccc(-n3cccc3)cc2)cc1OC	11	0	1	-2	nt	nt
CCN(CC)C(=O)c1cccc(NC(=O)C2=COCCO2)c1	68*	2	1	-3	-12	-5
CCOc1ccccc1N1CCN(C(=O)CC(C)(C)C)CC1	55*	-2	4	-6	5	-6
CC1(c2nnnn2Cc2ccccc2)CN(S(C)(=O)=O)CC(=O)N1Cc1cccs1 (centres undefined)	nt	-1	0	nt	nt	nt
CCOc1ccc(-c2csc(NC(=O)CSCC(=O)O)n2)c2ccccc12	62*	-3	-3	-4	7	0
C#CCN1CC(COc2ccccc2)Oc2cccc(Oc3ccc(C(C)C)cc3)c2S1(=O)=O (centres undefined)	nt	2	-4	-2	nt	nt
NC(=O)c1ncn([C@@H]2O[C@H](C(=O)Nc3ccc(C(=O)N4CCCCC4)cc3)[C@@H](O)[C@H]2O)n1	nt	-2	7	-4	nt	nt
COc1cc([N+](=O)[O-])cc(/C=N/NC(=O)C(O)(c2ccccc2)c2ccccc2)c1O	-14	-1	-2	1	nt	nt
Cc1ccccc1C(=O)N(C)[C@H]1C[C@H]2c3[nH]c4c(-c5ccc6c(c5)OCO6)cccc4c3CCN2C(=O)[C@H]1[C@H](C)O	nt	-7	-10	-6	nt	nt
COC(=O)c1cc2c(c3c4cc(F)ccc4n(S(=O)(=O)c4ccc(OC)cc4)c13)C(=O)N(C)C2	nt	-6	-9	-7	nt	nt
O=C(O)CN1C(=O)C=CC1=O	nt	-2	-2	-5	nt	nt
Cc1ccc(NC(=O)OCCN(C)C(=O)Nc2ccc(C)cc2C)c(C)c1	nt	1	-3	-9	nt	nt
CCOc1ccc(S(=O)(=O)Nc2ccn(C)n2)cc1	77*	7	3	-7	-16	1
COCCNc1nc2ccccc2nc1NS(=O)(=O)c1ccc(C)cc1C	105*	-6	-6	1	-8	-8
CCNS(=O)(=O)c1ccc(NC(=O)Cn2nc(C(F)(F)F)cc2C)cc1	62*	-2	2	-1	7	5
N#Cc1c(-c2cccs2)cc(-c2cccs2)[nH]c1=O	18	10	-10	12	nt	nt
SMILES	Arrestin-AP2 inh	NPR1 activator	NPR2 activator	GalR3 antag	Arr-AP2 CP1	GST-FITC bead
CSC1=Nc2ccccc2N=C(N2CCCC2)C1	nt	-2	2	-4	nt	nt
COc1ccc(NC(=O)CN(C)C(=O)C(NC(=O)c2ccco2)C(C)C)cc1 (centres undefined)	61*	0	2	-2	0	-2
CN(c1ccc(F)cc1)S(=O)(=O)c1ccc(Cl)c(C(=O)NCC2(N3CCOCC3)CCCCC2)c1	-3	-3	-2	-5	-13	-6
Cc1cccc[n+]1CCCCCCCCCC[n+]1ccccc1C	13	3	-2	-6	nt	nt
COc1ccccc1NS(=O)(=O)c1cccc(C(=O)NCC2(N(C)C)CCCCC2)c1	3	-1	-1	-2	-1	-15
Cc1cc(NC(=O)COC(=O)C2CSC3(C)CCC(=O)N23)ccc1Br (centres undefined)	-8	2	0	-7	-9	5
Cc1ccc(OCc2cn3cccnc3n2)cc1	67*	-1	7	-4	-5	11
COc1ccc(Cn2cc(COC(=O)N3CCCC3)nn2)cc1	nt	1	11	nt	nt	nt
COc1cc(C(=O)Nc2nc3ccc(S(C)(=O)=O)cc3s2)cc(OC)c1C	-1	-4	0	-7	nt	nt
N#CCCN(CCC#N)S(=O)(=O)c1ccc(C(=O)Nc2nc(-c3ccccc3)c(C(=O)c3ccccc3)s2)cc1	-3	-1	-1	-8	nt	nt
O=C(CSc1ccc(-c2ccccc2)nn1)NC1CCCCC1	63*	3	-2	-2	-11	-2
Cc1ccc(CNC(=O)CS(=O)(=O)c2cn(CC(=O)N3CCOCC3)c3ccccc23)cc1	60*	1	-2	-2	-1	-12
COc1ccc(CCC(C)NC2CCCCCCC2)cc1 (centres undefined)	64*	-12	-7	-13	19	9
CCS(=O)(=O)Nc1ccc2c(c1)C(=O)N(C)[C@@H]1CC[C@H](CC(=O)NCCCN3CCOCC3)O[C@H]1CO2	nt	1	4	nt	nt	nt
O=C(Nc1ccc(Br)cc1)c1cccc2c1C(=O)N(C1CCCCC1)C2	11	6	0	-10	nt	nt
CCOc1ccc(S(=O)(=O)Nc2ccc(C(=O)NCC3CCCO3)cc2)cc1 (centres undefined)	56*	0	8	-1	21	-9
O=C(Cc1ccc(NC(=O)C2CCN(C(=O)C3CCC3)CC2)cc1)Nc1cccc(C(=O)N2CCCCC2)c1	60*	0	-2	-4	5	-12
Oc1[nH]c2ccccc2c1N=NC(=S)N1CCOCC1	8	nt	nt	nt	nt	nt
C=CCN=C1NC(c2ccccc2)C(C(=O)OC)=C(C)N1Cc1ccccc1C(F)(F)F (centres undefined)	nt	-24	-32	-4	nt	nt
CCOC(=O)c1cc2c(ccn2C)n1Cc1ccc(Cl)cc1	54*	-4	-7	-6	-9	-2
O=C(N[C@H](Cc1ccccc1)C(=O)NCC1CCCO1)[C@H]1O[C@@H](n2ccc(=O)[nH]c2=O)[C@H](O)[C@@H]1O (some centres undefined)	nt	-1	-1	-4	nt	nt
O=C1CC(c2ccco2)CC(O)=C1C=NCCN1CCN(C(=O)Nc2ccc(Cl)cc2)CC1 (centres undefined)	34	-1	0	2	nt	nt
Cc1nnc(SCCn2c(Br)nc3c2c(=O)[nH]c(=O)n3C)s1	95*	3	-3	1	-10	-3
